ChEMBL document CHEMBL4837210 (Eur J Med Chem, 2021)
The source made the active and inactive calls. The rule behind the calls is not given here.

What was measured:
Staphylococcus aureus [1] = assay: In vivo antibacterial activity against […] Staphylococcus aureus ATCC 25923 infected in Kunming mouse assessed as reduction in bacterial load at 25 mg/kg, ip administered 1 hr post bacterial infection and measured after 1 hr post compound treatment; type: functional, organism-based
Procedure, shortened: (§1)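 Kunming mice (~25 g, 6 per group) infected intravenously with 6 × 10⁷ CFU S. aureus ATCC25923 in 0.2 mL saline. About 1 h later, 1, 5 or 25 mg/kg was given intraperitoneally in 0.5 mL vehicle, with linezolid as reference. Orbital blood (100 µL) was taken before and 1 h after treatment, spread on MH agar and counted after 24 h.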

[2] = tested on: Staphylococcus epidermidis; assay: Ratio of MBC to MIC against penicillin-resistant Staphylococcus epidermidis; type: functional
Procedure, shortened: (§2)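 MBC/MIC ratio from the broth microdilution MIC (24 h, 37 °C, MH broth) and the MBC (clear wells subcultured on tryptic soy agar, 24 h). A ratio ≤4 is read as bactericidal per CLSI.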

Bacillus subtilis [3] = assay: Antibacterial activity against penicillin-susceptible Bacillus subtilis ATCC 9372 assessed as bacterial growth inhibition incubated for 24 hrs by CLSI protocol based broth microdilution method; type: functional
Staphylococcus aureus [4] = assay: Bactericidal activity against […] Staphylococcus aureus ATCC 25923 assessed as log reduction in colony forming unit at 2 times MIC after 24 hrs by time kill assay; type: functional
Procedure, shortened: (§3)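 Samples at 0, 3, 6, 9, 12 and 24 h were serially diluted in MH broth and plated on tryptic soy agar. CFU/mL from colony counts after 24 h at 37 °C.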

Bacillus pumilus [5] = assay: Bactericidal activity against penicillin-susceptible Bacillus pumilus CMCC 63202 measured after 24 hrs by CLSI protocol based method; type: functional
Procedure, shortened: (§4)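 MBC followed on from the 24 h broth microdilution MIC plates. Aliquots from clear wells were spread on tryptic soy agar and incubated aerobically at 37 °C for 24 h. MBC was the minimum concentration giving no colonies.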

Enterococcus faecium = assay: Antibacterial activity against vancomycin-susceptible Enterococcus faecium ATCC19434 assessed as bacterial growth inhibition incubated for 24 hrs by CLSI protocol based broth microdilution method; details: ATCC19434, 24 h
[6] = tested on: Staphylococcus epidermidis; assay: Bactericidal activity against penicillin-resistant Staphylococcus epidermidis measured after 24 hrs by CLSI protocol based method; type: functional
Procedure, shortened: (§5)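 MBC after broth microdilution. After 24 h, aliquots from clear wells were plated on tryptic soy agar and incubated aerobically 24 h at 37 °C. MBC was the lowest concentration giving no colonies.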

Staphylococcus aureus [7] = assay: Ratio of MBC to MIC against penicillin-resistant Staphylococcus aureus; type: functional; procedure, shortened: as §2
Bacillus subtilis [8] = assay: Bactericidal activity against penicillin-susceptible Bacillus subtilis ATCC 9372 measured after 24 hrs by CLSI protocol based method; type: functional; procedure, shortened: as §4
Staphylococcus aureus [9] = assay: Antibacterial activity against penicillin-resistant Staphylococcus aureus assessed as inhibition of bacterial growth measured by broth microdilution method; type: functional; details: time 24 hrs
Procedure, shortened: (§6)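 Broth microdilution MIC. A 0.5 McFarland suspension was diluted 10-fold and added at 1.5 × 10⁷ cfu/mL to 2-fold dilutions (0.125–64) in Mueller Hinton broth. Incubated aerobically 24 h at 37 °C. MIC was the lowest concentration with no visible turbidity.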

Streptococcus pyogenes = assay: Antibacterial activity against erythromycin-susceptible Streptococcus pyogenes clinical isolate 1 assessed as bacterial growth inhibition incubated for 24 hrs by CLSI protocol based broth microdilution method; type: functional
Staphylococcus aureus [10] = assay: Ratio of MBC to MIC against erythromycin-susceptible Staphylococcus aureus ATCC 25923; type: functional; procedure, shortened: as §2
Staphylococcus aureus [11] = assay: Bactericidal activity against penicillin-resistant Staphylococcus aureus measured after 24 hrs by CLSI protocol based method; type: functional; procedure, shortened: as §5
Staphylococcus aureus [12] = assay: Antibacterial activity against methicillin-resistant Staphylococcus aureus ATCC 43300 assessed as inhibition of bacterial growth by broth microdilution method; type: functional; details: time 24 hrs; procedure, shortened: as §6
Staphylococcus aureus [13] = assay: Bactericidal activity against […] Staphylococcus aureus ATCC 25923 assessed as log reduction in colony forming unit at 4 times MIC after 3 hrs by time kill assay; type: functional; procedure, shortened: as §3
[14] = target: T1, Cell division protein FtsZ (Bacillus subtilis) (UniProt A5Z1V5); assay: Induction of Bacillus subtilis FtsZ polymerization assessed as formation of bundling of FtsZ protofilaments at 10 ug/ml after 20 mins by transmission electron microscopic analysis; details: dose 10.0 µg/ml
T1 sequence (whole entry): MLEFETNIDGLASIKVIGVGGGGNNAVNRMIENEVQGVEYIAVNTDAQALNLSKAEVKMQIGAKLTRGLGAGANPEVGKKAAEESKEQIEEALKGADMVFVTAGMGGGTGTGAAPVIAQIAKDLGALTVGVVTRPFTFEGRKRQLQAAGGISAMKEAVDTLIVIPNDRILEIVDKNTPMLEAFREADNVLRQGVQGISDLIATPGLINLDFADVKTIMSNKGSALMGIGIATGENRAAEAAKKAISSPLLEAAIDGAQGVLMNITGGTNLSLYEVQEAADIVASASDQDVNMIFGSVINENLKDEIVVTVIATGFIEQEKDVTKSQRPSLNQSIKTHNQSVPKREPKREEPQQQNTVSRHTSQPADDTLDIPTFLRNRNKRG
Procedure, shortened: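 B. subtilis FtsZ was incubated with or without compound for 20 min in Tris pH 7.4 polymerization buffer (KCl, MgCl₂, Triton X-100, GTP). Samples were applied to glow-discharged Formvar carbon-coated copper grids for 10 min, negatively stained with 1% phosphotungstic acid for 1 min, air-dried and imaged by TEM.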

Staphylococcus aureus [15] = assay: Bactericidal activity against […] Staphylococcus aureus ATCC 25923 assessed as reduction in colony forming unit at 0.5 times MIC by time kill assay; type: functional, organism-based; procedure, shortened: as §3
[16] = tested on: Staphylococcus epidermidis; assay: Antibacterial activity against penicillin-resistant Staphylococcus epidermidis assessed as inhibition of bacterial growth measured by broth microdilution method; type: functional; details: time 24 hrs
Staphylococcus aureus [17] = assay: Bactericidal activity against methicillin-resistant Staphylococcus aureus ATCC 43300 measured after 24 hrs by CLSI protocol based method; type: functional; procedure, shortened: as §5
Pseudomonas aeruginosa = assay: Inhibition of biofilm formation in Pseudomonas aeruginosa ATCC 27853 at 64 ug/ml incubated for 18 hrs by crystal violet staining based method; type: functional, organism-based; details: dose 64.0 µg/ml
Procedure, shortened: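 P. aeruginosa ATCC27853 was grown overnight in MH medium, washed and diluted to OD₆₂₀ 0.05, grown to mid-log (OD₆₂₀ 0.3–0.5), then rediluted to 0.05. Cultures were grown statically with compound at 37 °C for 18 h. Wells were washed with PBS, fixed in methanol for 15 min and stained with 0.1% crystal violet for 30 min. Stain was solubilized in 1% SDS and read at A540, in triplicate.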

Bacillus pumilus [18] = assay: Ratio of MBC to MIC against penicillin-susceptible Bacillus pumilus CMCC 63202; type: functional; procedure, shortened: as §2
Staphylococcus aureus [19] = assay: Bactericidal activity against erythromycin-susceptible Staphylococcus aureus ATCC 25923 measured after 24 hrs by CLSI protocol based method; type: functional; procedure, shortened: as §5
Staphylococcus aureus [20] = assay: In vivo antibacterial activity against […] Staphylococcus aureus ATCC 25923 infected in Kunming mouse assessed as reduction in viable bacterial cells at 5 mg/kg, administered 1 hr post bacterial infection and measured after 1 hr post compound treatment; type: functional, organism-based; procedure, shortened: as §1
Enterococcus faecalis [21] = assay: Antibacterial activity against vancomycin-resistant Enterococcus faecalis ATCC 51299 assessed as bacterial growth inhibition incubated for 24 hrs by CLSI protocol based broth microdilution method; type: functional
Enterococcus faecalis [22] = assay: Antibacterial activity against vancomycin-susceptible Enterococcus faecalis ATCC 29212 assessed as bacterial growth inhibition incubated for 24 hrs by CLSI protocol based broth microdilution method; type: functional

C[n+]1c2ccccc2c(/C=C/c2ccc(C(C)(C)C)cc2)c2ccccc21.[I-]
Activity (Staphylococcus aureus [1]): Active
Ratio [2]: 1
MIC (Bacillus subtilis [3]): 0.25 µg/mL
Activity (Staphylococcus aureus [4]): 2.43 CFU
MBC (Bacillus pumilus [5]): 2 µg/mL
MIC (Enterococcus faecium): 4 µg/mL
MIC [6]: 1 µg/mL
Ratio (Staphylococcus aureus [7]): 2
MBC (Bacillus subtilis [8]): 0.5 µg/mL
MIC (Staphylococcus aureus [9]): 2 µg/mL
MIC (Streptococcus pyogenes): < 0.125 µg/mL
Ratio (Staphylococcus aureus [10]): 4
MBC (Staphylococcus aureus [11]): 4 µg/mL
MIC (Staphylococcus aureus [12]): 1 µg/mL
Activity (Staphylococcus aureus [13]): 2.2 CFU
Activity [14]: Active
MIC (Staphylococcus aureus [15]): inactive
MIC [16]: 1 µg/mL
MBC (Staphylococcus aureus [17]): 4 µg/mL
inhibition (Pseudomonas aeruginosa): inactive
Ratio (Bacillus pumilus [18]): 4
MBC (Staphylococcus aureus [19]): 2 µg/mL
Activity (Staphylococcus aureus [20]): Active
MIC (Enterococcus faecalis [21]): 4 µg/mL
MIC (Enterococcus faecalis [22]): 2 µg/mL
